According to ChEMBL document CHEMBL4304756, “Second-Generation Tryptamine Derivatives Potently Sensitize Colistin Resistant Bacteria to Colistin” (ACS Med Chem Lett, 2019):
Calls of active or inactive are those of the source. No cut-off for these calls is given here.

Assays:
[1] = Hemolytic activity in sheep RBC at 200 uM incubated for 1 hr by UV spectrophotometry; type: ADME, cell-based, Ovis aries, Erythrocyte; conditions: sheep red blood cells (erythrocytes), read-out: Activity
Outline: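 Red blood cells exposed to compound at 200 μM, with percent cell lysis recorded.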

[2] = tested on: Klebsiella pneumoniae; assay: Potentiation of colistin-induced antibacterial activity against Klebsiella pneumoniae 2210291 assessed as colistin MIC at 50 uM incubated for 16 hrs by broth microdilution method (reference value: 1 ug/ml); type: functional; conditions: Klebsiella pneumoniae, 2210291, 16 h
[3] = tested on: Escherichia coli; assay: Potentiation of colistin-induced antibacterial activity against Escherichia coli YD626 assessed as colistin MIC at 50 uM incubated for 16 hrs by broth microdilution method (reference value: 1 ug/ml); type: functional; conditions: YD626, 16 h
[4] = tested on: Escherichia coli; assay: Potentiation of colistin-induced antibacterial activity against Escherichia coli YD626 harbouring mcr-1 gene assessed as colistin MIC at 50 uM incubated for 16 hrs by broth microdilution method (reference value: 8 ug/ml); type: functional; conditions: YD626, 16 h
[5] = tested on: Acinetobacter baumannii; assay: Potentiation of colistin-induced antibacterial activity against Acinetobacter baumannii 17978 assessed as colistin MIC at 50 uM incubated for 16 hrs by broth microdilution method (reference value: 2 ug/ml); type: functional; conditions: Acinetobacter baumannii, 17978, 16 h
[6] = tested on: Acinetobacter baumannii; assay: Potentiation of colistin-induced antibacterial activity against Acinetobacter baumannii 17978 harbouring mcr-1 gene assessed as colistin MIC at 50 uM incubated for 16 hrs by broth microdilution method (reference value: 16 ug/ml); type: functional; conditions: Acinetobacter baumannii, 17978, 16 h
[7] = tested on: Klebsiella pneumoniae; assay: Potentiation of colistin-induced antibacterial activity against Klebsiella pneumoniae 2210291 harbouring mcr-1 gene assessed as colistin MIC at 50 uM incubated for 16 hrs by broth microdilution method (reference value: 16 ug/ml); type: functional; conditions: Klebsiella pneumoniae, 2210291, 16 h
[8] = tested on: Acinetobacter baumannii; assay: Antivirulence activity in Acinetobacter baumannii 4106 infected Galleria mellonella larvae model assessed as survival rate at 100 mg/kg measured at 24 hrs interval over 4 days; type: functional
Outline: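 A. baumannii 4106 was given to Galleria mellonella larvae at 6 × 10^5 CFU, the lethal inoculum found by dose escalation. Larvae were treated with colistin 50 mg/kg, adjuvant 50 mg/kg, colistin plus adjuvant (50 mg/kg each), or tigecycline 100 mg/kg as positive control. Survival was scored out to day 4.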

[9] = tested on: Acinetobacter baumannii; assay: Potentiation of colistin-induced antibacterial activity against Acinetobacter baumannii 3941 assessed as reduction in colistin MIC at 15 uM incubated for 16 hrs by broth microdilution method (reference value: 512 ug/ml); type: functional; conditions: Acinetobacter baumannii, 3941, 16 h
[10] = tested on: Klebsiella pneumoniae; assay: Potentiation of colistin-induced antibacterial activity against Klebsiella pneumoniae B9 assessed as reduction in colistin MIC at 20 uM incubated for 16 hrs by broth microdilution method (reference value: 512 ug/ml); type: functional; conditions: B9, 16 h
[11] = tested on: Klebsiella pneumoniae; assay: Potentiation of colistin-induced antibacterial activity against Klebsiella pneumoniae B9 assessed as reduction in colistin MIC at 10 uM incubated for 16 hrs by broth microdilution method (reference value: 512 ug/ml); type: functional; conditions: B9, 16 h
Outline: (§1)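 Colistin MIC was measured against chromosomally colistin-resistant strains (K. pneumoniae B9, C3; A. baumannii 4106, among four strains) with adjuvant at fixed levels from 20 μM down to 7.5 μM. Fold reduction was reported against colistin alone, with the CLSI breakpoint taken as ≤2 μg/mL.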

[12] = tested on: Acinetobacter baumannii; assay: Potentiation of colistin-induced antibacterial activity against Acinetobacter baumannii 3941 assessed as reduction in colistin MIC at 10 uM incubated for 16 hrs by broth microdilution method (reference value: 512 ug/ml); type: functional; conditions: Acinetobacter baumannii, 3941, 16 h
[13] = tested on: Acinetobacter baumannii; assay: Potentiation of colistin-induced antibacterial activity against Acinetobacter baumannii 4106 assessed as reduction in colistin MIC at 10 uM incubated for 16 hrs by broth microdilution method (reference value: 1024 ug/ml); type: functional; conditions: Acinetobacter baumannii, 4106, 16 h
[14] = tested on: Klebsiella pneumoniae; assay: Potentiation of colistin-induced antibacterial activity against Klebsiella pneumoniae C3 assessed as reduction in colistin MIC at 20 uM incubated for 16 hrs by broth microdilution method (reference value: 512 ug/ml); type: functional; conditions: C3, 16 h; outline: as §1
[15] = tested on: Acinetobacter baumannii; assay: Potentiation of colistin-induced antibacterial activity against Acinetobacter baumannii 4106 assessed as reduction in colistin MIC at 20 uM incubated for 16 hrs by broth microdilution method (reference value: 1024 ug/ml); type: functional; conditions: Acinetobacter baumannii, 4106, 16 h
[16] = tested on: Klebsiella pneumoniae; assay: Potentiation of colistin-induced antibacterial activity against Klebsiella pneumoniae 2210291 harbouring mcr-1 gene assessed as reduction in colistin MIC at 15 uM incubated for 16 hrs by broth microdilution method (reference value: 16 ug/ml); type: functional; conditions: Klebsiella pneumoniae, 2210291, 16 h
Outline: (§2)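 For the dose-response, colistin MIC was measured against mcr-1 plasmid-bearing E. coli, K. pneumoniae and A. baumannii while the adjuvant concentration was lowered stepwise (30, 15 μM, down to 5 μM). The aim was to find where the MIC rose above the 2 μg/mL CLSI susceptibility breakpoint.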

[17] = tested on: Acinetobacter baumannii; assay: Potentiation of colistin-induced antibacterial activity against Acinetobacter baumannii 3941 assessed as reduction in colistin MIC at 20 uM incubated for 16 hrs by broth microdilution method (reference value: 512 ug/ml); type: functional; conditions: Acinetobacter baumannii, 3941, 16 h
[18] = tested on: Klebsiella pneumoniae; assay: Potentiation of colistin-induced antibacterial activity against Klebsiella pneumoniae B9 assessed as reduction in colistin MIC at 5 uM incubated for 16 hrs by broth microdilution method (reference value: 512 ug/ml); type: functional; conditions: B9, 16 h
[19] = tested on: Klebsiella pneumoniae; assay: Potentiation of colistin-induced antibacterial activity against Klebsiella pneumoniae B9 assessed as reduction in colistin MIC at 7.5 uM incubated for 16 hrs by broth microdilution method (reference value: 512 ug/ml); type: functional; conditions: B9, 16 h
[20] = tested on: Acinetobacter baumannii; assay: Potentiation of colistin-induced antibacterial activity against Acinetobacter baumannii 17978 harbouring mcr-1 gene assessed as reduction in colistin MIC at 15 uM incubated for 16 hrs by broth microdilution method (reference value: 16 ug/ml); type: functional; conditions: Acinetobacter baumannii, 17978, 16 h; outline: as §2
[21] = tested on: Klebsiella pneumoniae; assay: Potentiation of colistin-induced antibacterial activity against Klebsiella pneumoniae C3 assessed as reduction in colistin MIC at 15 uM incubated for 16 hrs by broth microdilution method (reference value: 512 ug/ml); type: functional; conditions: C3, 16 h
[22] = tested on: Acinetobacter baumannii; assay: Potentiation of colistin-induced antibacterial activity against Acinetobacter baumannii 4106 assessed as reduction in colistin MIC at 15 uM incubated for 16 hrs by broth microdilution method (reference value: 1024 ug/ml); type: functional; conditions: Acinetobacter baumannii, 4106, 16 h
[23] = tested on: Escherichia coli; assay: Potentiation of colistin-induced antibacterial activity against Escherichia coli YD626 harbouring mcr-1 gene assessed as reduction in colistin MIC at 15 uM incubated for 16 hrs by broth microdilution method (reference value: 8 ug/ml); type: functional; conditions: YD626, 16 h; outline: as §2
[24] = tested on: Klebsiella pneumoniae; assay: Potentiation of colistin-induced antibacterial activity against Klebsiella pneumoniae C3 assessed as reduction in colistin MIC at 10 uM incubated for 16 hrs by broth microdilution method (reference value: 512 ug/ml); type: functional; conditions: C3, 16 h
[25] = tested on: Klebsiella pneumoniae; assay: Potentiation of colistin-induced antibacterial activity against Klebsiella pneumoniae B9 assessed as reduction in colistin MIC at 15 uM incubated for 16 hrs by broth microdilution method (reference value: 512 ug/ml); type: functional; conditions: B9, 16 h
[26] = tested on: Escherichia coli; assay: Potentiation of colistin-induced antibacterial activity against Escherichia coli YD626 harbouring mcr-1 gene assessed as reduction in colistin MIC at 15 uM incubated for 16 hrs by broth microdilution method; type: functional, organism-based; outline: as §2
[27] = tested on: Acinetobacter baumannii; assay: Potentiation of colistin-induced antibacterial activity against Acinetobacter baumannii 17978 harbouring mcr-1 gene assessed as reduction in colistin MIC at 15 uM incubated for 16 hrs by broth microdilution method; type: functional, organism-based; outline: as §2
[28] = Cytotoxicity against mouse 4T1 cells assessed as reduction in cell viability incubated for 18 hrs by MTT assay; type: cell-based
Outline: (§3)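 4T1 mouse mammary tumor cells exposed to compound for 18 h, alone or together with colistin at 1 μg/mL. Medium then aspirated and replaced with 0.5 mg/mL MTT in culture medium for colorimetric viability read-out. CT50 taken as the concentration giving 50% cell viability.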

[29] = Cytotoxicity against mouse 4T1 cells assessed as reduction in cell viability in presence of 1 ug/ml colistin incubated for 18 hrs by MTT assay; type: cell-based; outline: as §3
[30] = tested on: Klebsiella pneumoniae; assay: Potentiation of colistin-induced antibacterial activity against Klebsiella pneumoniae 2210291 harbouring mcr-1 gene assessed as reduction in colistin MIC at 15 uM incubated for 16 hrs by broth microdilution method; type: functional, organism-based; outline: as §2

Structure (SMILES) | MIC [2] | MIC [3] | MIC [4] | MIC [5] | MIC [6] | MIC [7] | MIC [9] | MIC [10] | MIC [11] | MIC [12] | MIC [13] | MIC [14] | MIC [15] | MIC [17] | MIC [18] | MIC [19] | MIC [21] | MIC [22] | MIC [24] | MIC [25] | also measured
CCCCc1ccc(NC(=O)NCCc2c[nH]c3ccc(Br)cc23)cc1 | 0.5 µg/mL | 1 µg/mL | 8 µg/mL | 2 µg/mL | 16 µg/mL | 16 µg/mL | – | – | – | – | – | – | – | – | – | – | – | – | – | – | hemolysis at 1 h, 200 µM [1]: < 2.5%
CN(C)c1cc(NC(=O)CNC(C)(C)C)c(O)c2c1C[C@H]1C[C@H]3[C@H](N(C)C)C(O)=C(C(N)=O)C(=O)[C@@]3(O)C(O)=C1C2=O [TIGECYCLINE] | – | – | – | – | – | – | – | – | – | – | – | – | – | – | – | – | – | – | – | – | Activity [8]: 20%
O=C(NCCc1c[nH]c2ccc(Br)cc12)Nc1ccc(Cl)c(Cl)c1 | 0.5 µg/mL | 0.25 µg/mL | 0.5 µg/mL | 0.5 µg/mL | 1 µg/mL | 0.5 µg/mL | 4 µg/mL | ≤ 0.25 µg/mL | 1 µg/mL | 8 µg/mL | 4 µg/mL | 1 µg/mL | 2 µg/mL | 2 µg/mL | 8 µg/mL | 2 µg/mL | 2 µg/mL | 2 µg/mL | 4 µg/mL | 0.5 µg/mL | MIC [16]: 1 µg/mL; MIC [20]: 1 µg/mL; MIC [23]: 1 µg/mL
O=C(NCCc1c[nH]c2ccccc12)Nc1cc(Br)cc(Br)c1 | 0.5 µg/mL | 0.25 µg/mL | 2 µg/mL | 0.5 µg/mL | 1 µg/mL | 1 µg/mL | 8 µg/mL | ≤ 0.25 µg/mL | 1 µg/mL | 16 µg/mL | 8 µg/mL | 2 µg/mL | 4 µg/mL | 8 µg/mL | 32 µg/mL | 4 µg/mL | 4 µg/mL | 4 µg/mL | 8 µg/mL | 0.5 µg/mL | Activity [26]: Active; Activity [27]: Active; CC50 at 18 h [28]: 86.2 µM; CC50 at 18 h [29]: 64.2 µM; Activity [30]: Active
